CHO parental Ca: signal in parental CHO cells, OX1R antagonist counter-screen | 0.63% of 330,000 active | inhibition, % at 5.6 µM | parental CHO-K1, ATP-induced calcium, Fluo-8 fluorescence;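 active means inhibition above that plate's mean sample inhibition plus 3 SD, cut at about 26% in these data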;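 further: 0% = ATP-challenged DMSO wells and 100% = DMSO wells without ATP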
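Test system: untransfected parental CHO cell line; also added: ATP stimulus; dosing: 5.6 µM, single dose; signal: calcium-sensitive Fluo-8 fluorescence; measure: percent inhibition of ATP-evoked calcium rise, normalized to controls; benchmarks: low control ATP plus DMSO, high control DMSO only; replication: one well per compound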
TAAR1 ag: agonists of human TAAR1 | Q96RJ0 | CHO RD-HGA16 TAAR1, Fluo-8 calcium fluorescence; vehicle wells 0%, saturating PEA agonist 100% | activation, % at 3 µM | 0.99% of 360,000 active;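 active means activation above the mean activation of all test compounds in the run plus 3 SD, cut at about 38% in these data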
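Benchmarks: low control DMSO, high control PEA (EC100); System: CHO RD-HGA16 cells carrying human TAAR1 plus Gα16; Detection: Fluo-8 fluorescence, 5 s baseline then 140 s kinetic read; Schedule: 17-24 h plating, Fluo-8 75 min 37 °C, 30 min RT; Read-out basis: % activation from peak over basal fluorescence ratio, DMSO-to-PEA scaled.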
TAAR1 antagonist: antagonists of human TAAR1. Q96RJ0. CHO RD-HGA16 TAAR1, Fluo-8 calcium fluorescence, antagonist. inhibition, % at 3 µM. 1.5% of 360,000 active;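 active means inhibition above a per-plate cutoff, the mean inhibition of test compounds on that plate plus 3 SD, cut at about 49% in these data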;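 further: 0% = DMSO plus EC80 beta-PEA response and 100% = DMSO alone without agonist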
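Test system: CHO RD-HGA16 cells bearing hTAAR1 | Reagent: β-PEA, EC80 | Compound dosing: 3 µM, single point | Schedule: Dye loading 75 min at 37 °C, then 30 min room temperature | Signal: Calcium fluorescence with Fluo-8 | Evaluation: Percent inhibition of PEA-evoked calcium signal, max/basal emission ratio | Control set: DMSO-only wells and EC80 β-PEA-stimulated wells | Repeats: Singlicate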
OX1R antag-1: human HCRTR1 antagonism. CHO/OX1R cells, Fluo-8 calcium fluorescence, orexin A. O43613. inhibition, % at 5 µM. 0.43% of 330,000 active. AID 434989;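 active means inhibition above its plate's threshold, mean inhibition of all tested compounds on the plate plus 3 SD, cut at about 37% in these data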;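 further: 0% = orexin A challenge wells and 100% = SB-334867-A antagonist wells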
NTR1 agonist: NTR1 (human) agonism; NTR1-U2OS beta-arrestin-GFP spot imaging, agonist mode; 0.17% of 330,000 active; activation, % at 20 µM; AID 493036; P30989;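 active means activation at or above 40% of the spot to cytoplasm intensity ratio, with at least 20 cells analyzed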;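 further: 0% = DMSO without peptide and 100% = 100 nM NTR1 peptide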
Target sequence (P30989 whole entry, looked up): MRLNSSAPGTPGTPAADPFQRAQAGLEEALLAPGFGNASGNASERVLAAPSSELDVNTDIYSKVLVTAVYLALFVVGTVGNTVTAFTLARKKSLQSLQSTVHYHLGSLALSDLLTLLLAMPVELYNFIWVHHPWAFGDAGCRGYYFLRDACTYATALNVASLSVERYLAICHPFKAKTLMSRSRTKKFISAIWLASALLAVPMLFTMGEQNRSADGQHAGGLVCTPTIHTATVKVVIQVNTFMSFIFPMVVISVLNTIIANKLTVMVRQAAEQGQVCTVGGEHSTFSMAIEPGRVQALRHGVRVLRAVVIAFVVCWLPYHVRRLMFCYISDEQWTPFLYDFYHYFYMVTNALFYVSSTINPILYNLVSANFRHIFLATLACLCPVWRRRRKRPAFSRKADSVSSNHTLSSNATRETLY
OX1R antag-2: blocks the human orexin 1 receptor; OX1R-expressing cells, FRET antagonist read-out; inhibition, % at 6.6 µM; 1.8% of 330,000 active; AID 485270; in the data active means inhibition mostly above about 38%, no sharp cut-off; inactive means mostly below about 40%;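 further: 0% = agonist challenge alone and 100% = reference antagonist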
Starred values were filed as active, the others as inactive; / = no result shown. Compounds with a hit are over-represented: about 4% of the library has one in this group of screens.

SMILES	CHO parental Ca	TAAR1 ag	TAAR1 antagonist	OX1R antag-1	NTR1 agonist	OX1R antag-2
CCCCCOC(=O)Cn1c(=O)oc2ccccc21	-1	1	-33	-13	-2	19
OCCN1CCN(c2nccn3ccnc23)CC1	/	2	-3	/	/	/
CNC(=O)c1[nH]cnc1C(=O)NCC(=O)OCc1ccccc1	-9	20	42	-26	3	21
CSc1nsc(SC)c1C(=O)N1CCN(S(=O)(=O)c2ccc(C)cc2)C1C (stereo not drawn)	-33	9	47	-39	1	30
Cc1ccc(S(=O)(=O)N2C[C@@H]3CCCC[C@@H]3[C@@H](C)[C@H]2c2cn(Cc3ccccc3)c3ncccc23)cc1	35	-1	-37	26	1	22
O=C(Nc1nc2c(s1)CCCC2=O)c1cnccn1	2	4	11	-11	-1	49*
Fc1ccc(-[n+]2nc(Nc3ccccc3)sc2-c2c3ccccc3cc3ccccc23)cc1	11	46*	25	-21	20	25
COc1cccc(C(=O)NCC2CCCN2S(=O)(=O)c2cccs2)c1 (stereo not drawn)	-9	1	0	-11	2	30
CCC1CCCCN1S(=O)(=O)c1ccc(NC(=O)c2nc(S(C)(=O)=O)ncc2Cl)cc1 (stereo not drawn)	55*	6	56*	53*	0	53*
CCc1cc(=O)n2[nH]c(-c3ccccc3)c(-c3ccccc3)c2n1	-14	3	1	-29	6	-4
CSc1nsc(SC)c1C(=O)N1CCN(S(=O)(=O)c2ccc(C)cc2)C1C(C)C (stereo not drawn)	-24	9	49*	-17	0	31
CCN(CC)S(=O)(=O)c1ccc(C(=O)Nc2ccc(Cc3ccncc3)cc2)cc1	85*	21	56*	82*	4	39*
CCOc1ccccc1NC(=O)C(Sc1ccccc1)c1ccccc1 (stereo not drawn)	57*	12	57*	59*	6	37
COc1ccc(OC)c2sc(N3CCN(C(=O)c4ccc([N+](=O)[O-])s4)CC3)nc12	4	6	21	1	2	46*
CNc1nc2cc([N+](=O)[O-])c([N+](=O)[O-])cc2nc1NC	59*	16	8	27	/	45
COc1ccc(C(=O)C[n+]2cccc3cc(C)ccc32)cc1	-10	0	-3	-10	-1	30
COCCNC(=O)c1cc(-c2ccccc2C)nn1CC1CC(c2cccnc2)=NO1 (stereo not drawn)	-2	6	-6	15	0	12
COc1ccc(-c2cnc3c(NC(C)=O)cc(-c4ccccc4OC)cn23)cc1OC	/	7	52*	/	/	/
COc1ccc(/C=C2\SC(=S)N(CCCCCC(=O)Nc3cc(C)on3)C2=O)cc1OC	-11	0	-19	-21	30	1
COc1cccc(N2C(=O)CN(Cc3cc(OC)c(OC)c(OC)c3)C2=S)c1	-17	3	-9	-24	-1	22
C=CC[C@@H](CC(=O)N(CCO)Cc1ccccc1)C(=O)NC[C@@H](OC(=O)[C@@H](CC=C)Cc1ccc(F)cc1)c1ccccc1	-7	13	69*	39	8	7
Cc1ccc(NC(=O)CSC2=NN3CCCC(=O)N=C3S2)cc1Cl	7	42*	29	-4	-1	28
COC(=O)C1=C(C)N(CC(C)C)C(=S)NC1c1ccc(-c2ccccc2)cc1 (stereo not drawn)	/	1	-27	/	/	/
Cc1ccc(NC(=O)Cn2sc3nc(C)cc(C)c3c2=O)c(Cl)c1	46*	25	-11	25	1	4
CCOC(=O)CC(NC(=O)c1cccc2c1C(=O)N(Cc1cccnc1)C2)c1ccc(OC(C)C)cc1 (stereo not drawn)	-3	8	39	-16	2	48*
SMILES	CHO parental Ca	TAAR1 ag	TAAR1 antagonist	OX1R antag-1	NTR1 agonist	OX1R antag-2
CC(=NNc1nc2ccccc2s1)c1ccncn1	/	34	64*	/	/	/
CC(C)C[C@H]1COc2cc(Br)ccc2S(=O)(=O)N1Cc1cccc(Cl)c1	/	0	-30	/	/	/
COc1ccc(NS(=O)(=O)c2ccc(-c3cnc(C4CC4)o3)cc2)cc1OC	55*	3	10	27	0	53
CC(=O)c1ccc(S(=O)(=O)NCC2CCN(C(=O)C(=O)c3cc4ccccc4o3)CC2)cc1	/	5	7	/	/	/
C=CCN=C1NC(c2cccc(F)c2)C(C(=O)OC)=C(C)N1C (stereo not drawn)	/	0	1	/	/	/
S=C(NCCc1ccc(Cl)cc1)Nc1ccc(Cl)cc1Cl	15	2	49*	6	7	59
CCN1/C(=C/c2ccc3cccc(C)c3[n+]2CC)Sc2ccccc21	66*	25	29	100*	-4	32
Cc1cc(CNC[C@H]2O[C@@H](n3cnc(C(N)=O)n3)[C@H](O)[C@@H]2O)c(C)n1-c1cccnc1	/	5	-11	/	/	/
COC(=O)CNC(=O)/C=C/c1cc(Br)ccc1OC	-5	2	-19	-14	-1	22
COc1cc(/C=C/C(=O)OCC(=O)Nc2nnc(-c3ccccc3)o2)cc(OC)c1OC	-15	0	10	-38	4	72*
COc1ccc(Cl)cc1NC(=O)C1CC(c2ccccc2O)=NO1 (stereo not drawn)	0	1	-9	-4	6	11
O=C(O)c1ccc(CNC(=O)C2CCCN2C(=O)OCc2ccccc2)cc1 (stereo not drawn)	/	1	2	/	0	/
O=C(NCc1ccccc1)[C@H]1CCCN1C(=O)[C@H]1CCCN1C(=O)c1cccs1	/	1	-19	/	/	/
CN(C)c1ccc(C(C(=O)NCC2CCCO2)N(C(=O)c2snc(C(N)=O)c2N)c2ccccc2)cc1 (stereo not drawn)	6	22	52*	-4	-1	9
CC(C)C(=O)Nc1ccc(C(=O)Nc2ccc(S(=O)(=O)N3CCOCC3)cc2)cc1	-12	/	/	-3	0	4
Cc1ccc(S(=O)(=O)Nc2ccccc2C(N)=O)cc1	-8	3	10	-5	0	0
C1CCc2c(nc3nnnn3c2NCC2CC2)C1	-3	-4	-7	0	0	5
Cc1ccc(C)c(C(=O)OCC(=O)N(C)c2ccccc2)c1	-25	-1	-3	-30	2	12
CCNC(=O)OC[C@H]1O[C@H](C#Cc2ccc(C(C)(C)C)cc2)C=C[C@H]1O	/	1	-2	/	/	/
Nc1nc(CSC(=S)N2CCN(c3ccccc3)CC2)nc(Nc2ccc(F)cc2)n1	-16	3	-3	-14	3	25
CCOc1ccc(C(=O)OCC(=O)N(Cc2ccccc2)Cc2ccccc2)cc1OC	-16	3	9	-21	2	13
